Test results taken from ChEMBL document CHEMBL4622968, “Discovery of [1,2,4]triazolo[4,3-a]pyridines as potent Smoothened inhibitors targeting the Hedgehog pathway with improved antitumor activity in vivo” (Bioorg Med Chem, 2020).
Calls of active or inactive are those of the source. No cut-off for these calls is given here.

Assays:
MDA-MB-468 [1] = experiment: Induction of apoptosis in human MDA-MB-468 cells assessed as live cells at 56 uM incubated for 48 hrs by annexin-V-FITC staining based flow cytometric method (reference value: 98.5 %); assay type: functional
MDA-MB-231 [2] = experiment: Induction of apoptosis in human MDA-MB-231 cells assessed as decrease in Bcl2 protein expression level incubated for 1 hr by Western blot analysis; assay type: functional, cell-based
MDA-MB-231 [3] = experiment: Induction of apoptosis in human MDA-MB-231 cells assessed as increase in apoptosis incubated for 48 hrs by annexin-V-FITC/PI staining based flow cytometric method; assay type: functional, cell-based
MDA-MB-468 [4] = experiment: Induction of apoptosis in human MDA-MB-468 cells assessed as live cells at 14 uM incubated for 48 hrs by annexin-V-FITC staining based flow cytometric method (reference value: 98.5 %); assay type: functional
MDA-MB-468 [5] = experiment: Induction of apoptosis in human MDA-MB-468 cells assessed as decrease in Bcl2 protein expression level incubated for 1 hr by Western blot analysis; assay type: functional, cell-based
Protein smoothened [6] = biological target: T1, Protein smoothened (Homo sapiens, UniProt Q99835); experiment: Binding affinity to recombinant human Smo receptor assessed as association constant at equilibrium by SPR analysis
[7] = Acute toxicity in Kunming mouse assessed as mortality at 5226 mg/kg, ig observed for 14 days relative to control; assay type: organism-based; conditions: in vivo, po, read-out: Activity
In short: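 Kunming mice, groups of 5 female and 5 male per dose, dosed once by gavage at graded doses; mortality recorded over 14 days as dead/treated and percent. LD50 derived by improved Karber's method: LD50 = lg^-1[xm − i(ΣP − 0.5)], xm log of maximal dose, i log ratio of neighbouring doses; 95% confidence intervals given.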

MDA-MB-468 [8] = experiment: Induction of apoptosis in human MDA-MB-468 cells assessed as necrotic cells at 14 uM incubated for 48 hrs by annexin-V-FITC staining based flow cytometric method (reference value: 1.52 %); assay type: functional
MDA-MB-468 [9] = experiment: Induction of cell cycle arrest in human MDA-MB-468 cells assessed as cell accumulation at S phase at 56 uM incubated for 48 hrs by propidium iodide staining-based flow cytometric analysis (reference value: 34.20 %); assay type: functional
In short: (§1)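 Cells were seeded at 1.2×10^5 per well and treated for 48 h (MDA-MB-468: 14, 28, 56 μM). Cells were fixed in 75% ethanol at −20 °C overnight, stained with PI and analysed by flow cytometry. Mean ± S.D. of three independent experiments versus DMSO.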

MDA-MB-468 [10] = experiment: Induction of apoptosis in human MDA-MB-468 cells assessed as late apoptotic cells at 56 uM incubated for 48 hrs by annexin-V-FITC staining based flow cytometric method (reference value: 0.99 %); assay type: functional
Protein smoothened [11] = biological target: T1, Protein smoothened; experiment: Binding affinity to recombinant human Smo receptor assessed as dissociation rate constant by SPR analysis
In short: (§2)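 Surface plasmon resonance with recombinant Smo protein, run in PBS at a flow rate of 2 μL/s and 4 °C. Analytes were injected at 2.5, 5 and 10 μM. The chip was regenerated with 0.5% SDS:glycine-HCl pH 2.0 (1:1). ka, kd, Rmax, KA and KD came from a global fit of the sensorgrams.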

MDA-MB-231 [12] = experiment: Induction of apoptosis in human MDA-MB-231 cells assessed as increase in Bax protein expression level incubated for 1 hr by Western blot analysis; assay type: functional, cell-based
MDA-MB-468 [13] = experiment: Induction of apoptosis in human MDA-MB-468 cells assessed as early apoptotic cells at 28 uM incubated for 48 hrs by annexin-V-FITC staining based flow cytometric method (reference value: 2.00 %); assay type: functional
Mus musculus = species on record: Mus musculus; experiment: Inhibition of SAG-induced hedgehog pathway in mouse NIH/3T3 cells assessed as inhibition of Smo localization to primary cilia pretreated with SAG for 6 hrs followed by incubating for 24 hrs by confocal laser-scanning microscopy; assay type: cell-based
In short: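 NIH3T3 cells in DMEM + 10% FBS were seeded at 2×10^4 per well on chamber slides for 24 h. They were stimulated with SAG (200 nM) for 6 h, then exposed to compound for 24 h. Cells were fixed in 4% paraformaldehyde and permeabilized with 0.1% Triton. Acetylated α-tubulin and Smo were immunostained and imaged by confocal microscopy.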

U-251 = experiment: Antiproliferation activity against human U251 cells assessed as reduction in cell viability incubated for 72 hrs by MTT assay; assay type: functional, cell-based; conditions: U-251, 72 h
In short: (§3)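 MTT assay. Cells were plated overnight and exposed to a range of concentrations for 72 h. MTT was then added for 4 h and absorbance read at 570 nm. Inhibition% = [(control − compound)/(control − blank)] × 100. IC50 was fitted from the curves. Mean ± S.D. of 3–5 separate experiments. RPMI 1640 + 10% FBS; MCF10A in DMEM/F12 with 5% horse serum, EGF, hydrocortisone, insulin and cholera toxin.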

MDA-MB-468 [14] = experiment: Induction of cell cycle arrest in human MDA-MB-468 cells assessed as cell accumulation at G0/G1 phase at 14 uM incubated for 48 hrs by propidium iodide staining-based flow cytometric analysis (reference value: 38.94 %); assay type: functional; in short: as §1
MDA-MB-468 [15] = experiment: Induction of apoptosis in human MDA-MB-468 cells assessed as live cells at 28 uM incubated for 48 hrs by annexin-V-FITC staining based flow cytometric method (reference value: 98.5 %); assay type: functional
[16] = Inhibition of hedgehog pathway in mouse NIH/3T3 cells harboring GRE-Luc assessed as inhibition of SAG-induced Hh signaling pathway by dual luciferase reporter gene assay; assay type: cell-based; conditions: NIH3T3
In short: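 NIH3T3 cells co-transfected with 8×3' Gli-BS-delta51-Luc II firefly reporter and pRL-TK Renilla plasmid; after 24 h treated with compounds plus SAG (pathway activator). Gli luciferase normalized to Renilla (dual-luciferase read-out); IC50 = concentration halving normalized signal; mean ± S.D. of 3–5 separate experiments.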

MDA-MB-468 [17] = experiment: Induction of apoptosis in human MDA-MB-468 cells assessed as increase in Bax protein expression level incubated for 1 hr by Western blot analysis; assay type: functional, cell-based
AN3-CA = experiment: Antiproliferation activity against human AN3CA cells assessed as reduction in cell viability incubated for 72 hr by MTT assay; assay type: functional, cell-based; in short: as §3
MDA-MB-468 [18] = experiment: Induction of cell cycle arrest in human MDA-MB-468 cells assessed as cell accumulation at S phase at 28 uM incubated for 48 hrs by propidium iodide staining-based flow cytometric analysis (reference value: 34.20 %); assay type: functional; in short: as §1
A549 = experiment: Antiproliferation activity against human A549 cells assessed as reduction in cell viability incubated for 72 hrs by MTT assay; assay type: functional, cell-based; conditions: A549, 72 h; in short: as §3
MDA-MB-468 [19] = experiment: Induction of apoptosis in human MDA-MB-468 cells assessed as necrotic cells at 56 uM incubated for 48 hrs by annexin-V-FITC staining based flow cytometric method (reference value: 1.52 %); assay type: functional
MDA-MB-468 [20] = experiment: Inhibition of hedgehog pathway in human MDA-MB-468 cells assessed as decrease in Smo protein levels in cilia at 28 uM incubated for 24 hrs by immunostaining based confocal microscopic analysis; assay type: cell-based
In short: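 MDA-MB-468 cells were treated at 28 μM for 24 h with or without SAG. Cilia were immunostained for acetylated α-tubulin and Smo and imaged by confocal microscopy. Comparisons were made against DMSO and against SAG alone.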

Protein smoothened [21] = biological target: T1, Protein smoothened; experiment: Binding affinity to recombinant human Smo receptor assessed as association rate constant by SPR analysis; in short: as §2

T1 sequence (Q99835 whole entry): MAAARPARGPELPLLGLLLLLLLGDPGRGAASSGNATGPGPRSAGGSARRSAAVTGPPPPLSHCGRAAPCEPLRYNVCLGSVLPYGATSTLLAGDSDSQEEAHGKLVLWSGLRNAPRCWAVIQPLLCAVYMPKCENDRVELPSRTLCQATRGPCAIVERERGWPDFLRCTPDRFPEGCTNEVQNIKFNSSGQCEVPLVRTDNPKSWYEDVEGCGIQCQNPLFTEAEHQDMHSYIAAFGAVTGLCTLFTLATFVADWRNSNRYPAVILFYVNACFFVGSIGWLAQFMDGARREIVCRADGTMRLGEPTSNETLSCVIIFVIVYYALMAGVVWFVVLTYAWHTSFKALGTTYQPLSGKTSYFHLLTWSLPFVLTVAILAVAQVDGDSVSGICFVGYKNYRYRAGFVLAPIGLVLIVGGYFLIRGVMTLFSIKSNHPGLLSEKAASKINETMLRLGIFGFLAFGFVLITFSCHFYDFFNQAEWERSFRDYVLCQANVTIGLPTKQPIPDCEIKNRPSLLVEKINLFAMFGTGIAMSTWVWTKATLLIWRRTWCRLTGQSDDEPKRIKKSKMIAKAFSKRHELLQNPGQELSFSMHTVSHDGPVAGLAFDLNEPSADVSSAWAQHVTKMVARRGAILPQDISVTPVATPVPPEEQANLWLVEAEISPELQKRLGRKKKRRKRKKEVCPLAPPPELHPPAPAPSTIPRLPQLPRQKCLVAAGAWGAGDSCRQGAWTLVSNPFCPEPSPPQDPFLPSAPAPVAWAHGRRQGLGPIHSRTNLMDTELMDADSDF

O=C(Nc1ccc(Cl)c(-c2nnc3c(Cl)cccn23)c1)c1ccc(Cl)nc1Cl
Activity (MDA-MB-468 [1]): 60.3% | Activity (MDA-MB-231 [2]): Active | Activity (MDA-MB-231 [3]): Dose-dependent effect | Activity (MDA-MB-468 [4]): 74.84% | Activity (MDA-MB-468 [5]): Active | KA (Protein smoothened [6]): 9.71 ×10⁷ /M | mortality at 336 h [7]: 70% | Activity (MDA-MB-468 [8]): 9.4% | Activity (MDA-MB-468 [9]): 44% | Activity (MDA-MB-468 [10]): 24.1% | Kdiss (Protein smoothened [11]): 0.00375 ×10⁻³ /s | Activity (MDA-MB-231 [12]): Active | Activity (MDA-MB-468 [13]): 7.71% | inhibition (Mus musculus): Active | IC50 (U-251): 85.2 µM | Activity (MDA-MB-468 [14]): 30.69% | Activity (MDA-MB-468 [15]): 67.8% | IC50 [16]: 0.09 µM | Activity (MDA-MB-468 [17]): Active | IC50 (AN3-CA): 44.5 µM | Activity (MDA-MB-468 [18]): 39% | IC50 (A549): 64.9 µM | Activity (MDA-MB-468 [19]): 9.06% | inhibition (MDA-MB-468 [20]): Active | Ka (Protein smoothened [21]): 360 M⁻¹ s⁻¹
